Source: ChEMBL document CHEMBL1129036, “Bisindolylmaleimides linked to DNA minor groove binding lexitropsins: synthesis, inhibitory activity against topoisomerase I, and biological evaluation” (J Med Chem, 1996)
In brackets after ≈: the same amount, converted by molar mass.

Experiments:
[1] = molecular target: T1, DNA topoisomerase 1 (Homo sapiens) (UniProt P11387); experiment: Topoisomerase I DNA relaxation activity was evaluated by Agarose Gel Electrophoresis test at concentration 25 uM; settings: Escherichia coli; at 25 µM
T1 sequence (whole entry): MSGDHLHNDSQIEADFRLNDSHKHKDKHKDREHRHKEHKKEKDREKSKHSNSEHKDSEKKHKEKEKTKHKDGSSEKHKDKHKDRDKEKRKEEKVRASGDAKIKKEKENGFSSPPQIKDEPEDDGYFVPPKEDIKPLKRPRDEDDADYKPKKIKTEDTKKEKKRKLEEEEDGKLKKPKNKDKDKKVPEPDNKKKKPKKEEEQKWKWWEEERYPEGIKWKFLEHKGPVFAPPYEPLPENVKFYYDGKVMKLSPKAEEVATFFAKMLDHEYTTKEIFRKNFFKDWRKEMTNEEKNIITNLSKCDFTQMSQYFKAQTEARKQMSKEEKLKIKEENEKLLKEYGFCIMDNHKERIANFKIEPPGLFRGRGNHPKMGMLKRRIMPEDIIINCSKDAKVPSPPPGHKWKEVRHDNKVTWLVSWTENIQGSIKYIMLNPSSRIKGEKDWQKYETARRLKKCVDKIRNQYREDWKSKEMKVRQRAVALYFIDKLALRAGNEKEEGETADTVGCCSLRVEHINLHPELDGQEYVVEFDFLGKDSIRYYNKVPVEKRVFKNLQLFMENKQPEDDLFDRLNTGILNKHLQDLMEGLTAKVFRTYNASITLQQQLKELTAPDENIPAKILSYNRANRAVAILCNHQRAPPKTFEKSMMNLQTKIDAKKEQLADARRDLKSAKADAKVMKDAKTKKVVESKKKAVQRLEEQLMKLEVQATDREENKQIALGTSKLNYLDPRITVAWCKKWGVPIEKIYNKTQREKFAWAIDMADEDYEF
Procedure, shortened: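 0.25 µg supercoiled pBR322 DNA and 0.5 unit topoisomerase I incubated with ligand for 30 min at 37 °C (10 µL final). Equal volume loading buffer with SDS added, a further 30 min at 37 °C, agarose gel run overnight, ethidium bromide stained. Supercoiled DNA remaining quantified by laser densitometry of the photographed gel. Scored as % inhibition bands (<10% to 75-100%).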

[2] = molecular target: T1, DNA topoisomerase 1 (Homo sapiens); experiment: Topoisomerase I […] was evaluated by Fluorescence assay using Ethidium Bromide before heat denaturation of pBR322 DNA at concentration 250 uM; settings: Escherichia coli
Procedure, shortened: (§1)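 0.25 µg pBR322 DNA incubated with ligand alone, no enzyme, 30 min at 37 °C. Ethidium bromide buffer added (0.5 µg/mL EtBr, 20 mM K₃PO₄, 0.5 mM EDTA, pH 12). Fluorescence measured at ex 525/em 600 nm before and after heat denaturation of DNA; percent change vs control.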

[3] = molecular target: T1, DNA topoisomerase 1 (Homo sapiens); experiment: Topoisomerase I DNA relaxation activity was evaluated by Fluorescence assay using Ethidium Bromide before heat denaturation of pBR322 DNA at concentration 50 uM; settings: Escherichia coli
Procedure, shortened: (§2)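 0.25 µg pBR322 DNA with ligand plus topoisomerase I (0.5 unit), 30 min at 37 °C. Then ethidium bromide buffer added (0.5 µg/mL EtBr, 20 mM K₃PO₄, 0.5 mM EDTA, pH 12). Fluorescence read at ex 525/em 600 nm before and after heat denaturation of DNA; percent change vs control.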

[4] = molecular target: T1, DNA topoisomerase 1 (Homo sapiens); experiment: Topoisomerase I […] was evaluated by Fluorescence assay using Ethidium Bromide after heat denaturation of pBR322 DNA at concentration 250 uM; settings: Escherichia coli; procedure, shortened: as §1
[5] = molecular target: T1, DNA topoisomerase 1 (Homo sapiens); experiment: Topoisomerase I DNA relaxation activity was evaluated by Fluorescence assay using Ethidium Bromide before heat denaturation of pBR322 DNA at concentration 25 uM; settings: Escherichia coli; at 25 µM
Procedure, shortened: (§3)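 0.25 µg pBR322 DNA incubated with ligand and topoisomerase I (0.5 unit) for 30 min at 37 °C. Ethidium bromide buffer then added (0.5 µg/mL ethidium bromide, 20 mM K₃PO₄, 0.5 mM EDTA, pH 12). Fluorescence read at excitation 525 nm and emission 600 nm, before and after heat denaturation of the DNA. Reported as percent change from control.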

[6] = molecular target: T1, DNA topoisomerase 1 (Homo sapiens); experiment: Topoisomerase I […] was evaluated by Fluorescence assay using Ethidium Bromide before heat denaturation of pBR322 DNA at concentration 50 uM; settings: Escherichia coli; procedure, shortened: as §1
[7] = molecular target: T1, DNA topoisomerase 1 (Homo sapiens); experiment: Topoisomerase I DNA relaxation activity was evaluated by Fluorescence assay using Ethidium Bromide after heat denaturation of pBR322 DNA at concentration 250 uM; settings: Escherichia coli; procedure, shortened: as §2
[8] = In vitro cytotoxicity against KB cancer cell line (ATCC CCL 17).; format: cell-based; settings: human, KB cancer cells (ATCC CCL 17); read-out: TD50 (the source's name)
Procedure, shortened: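 KB cells grown in Eagle's MEM with 10% calf serum, 37 °C, humidified 5% CO₂. Seeded at 3 × 10³ cells/mL, cultured 24 h, then compound added in triplicate at several concentrations for 3 days. TD50 is the concentration giving 50% reduction in cell count; average of ≥3 determinations.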

[9] = molecular target: T1, DNA topoisomerase 1 (Homo sapiens); experiment: Topoisomerase I DNA relaxation activity was evaluated by Agarose Gel Electrophoresis test at concentration 50 uM; settings: Escherichia coli
Procedure, shortened: (§4)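 Relaxation of 0.25 µg supercoiled pBR322 DNA by 0.5 unit topoisomerase I, 30 min at 37 °C with ligand (25–250 µM), final volume 10 µL. SDS-containing loading buffer added, further 30 min at 37 °C. Agarose gel run overnight, stained with ethidium bromide (0.5 µg/mL), photographed. Percent supercoiled DNA remaining by laser densitometry, scored in bands (<10% to 75–100%).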

[10] = molecular target: T1, DNA topoisomerase 1 (Homo sapiens); experiment: Topoisomerase I DNA relaxation activity was evaluated by Fluorescence assay using Ethidium Bromide after heat denaturation of pBR322 DNA at concentration 50 uM; settings: Escherichia coli; procedure, shortened: as §2
[11] = molecular target: T1, DNA topoisomerase 1 (Homo sapiens); experiment: Topoisomerase I […] was evaluated by Fluorescence assay using Ethidium Bromide after heat denaturation of pBR322 DNA at concentration 100 uM; settings: Escherichia coli; procedure, shortened: as §1
[12] = molecular target: T1, DNA topoisomerase 1 (Homo sapiens); experiment: Topoisomerase I DNA relaxation activity was evaluated by Fluorescence assay using Ethidium Bromide after heat denaturation of pBR322 DNA at concentration 25 uM; settings: Escherichia coli; at 25 µM; procedure, shortened: as §3
[13] = molecular target: T1, DNA topoisomerase 1 (Homo sapiens); experiment: Topoisomerase I DNA relaxation activity was evaluated by Agarose Gel Electrophoresis test at concentration 250 uM; settings: Escherichia coli; procedure, shortened: as §4
[14] = molecular target: T1, DNA topoisomerase 1 (Homo sapiens); experiment: Topoisomerase I […] was evaluated by Fluorescence assay using Ethidium Bromide after heat denaturation of pBR322 DNA at concentration 50 uM; settings: Escherichia coli; procedure, shortened: as §1
[15] = molecular target: T1, DNA topoisomerase 1 (Homo sapiens); experiment: Topoisomerase I DNA relaxation activity was evaluated by Agarose Gel Electrophoresis test at concentration 100 uM; settings: Escherichia coli; procedure, shortened: as §4
[16] = molecular target: T1, DNA topoisomerase 1 (Homo sapiens); experiment: Topoisomerase I DNA relaxation activity was evaluated by Fluorescence assay using Ethidium Bromide before heat denaturation of pBR322 DNA at concentration 250 uM; settings: Escherichia coli; procedure, shortened: as §2
[17] = molecular target: T1, DNA topoisomerase 1 (Homo sapiens); experiment: Topoisomerase I DNA relaxation activity was evaluated by Fluorescence assay using Ethidium Bromide before heat denaturation of pBR322 DNA at concentration 100 uM; settings: Escherichia coli; procedure, shortened: as §2
[18] = molecular target: T1, DNA topoisomerase 1 (Homo sapiens); experiment: Topoisomerase I […] was evaluated by Fluorescence assay using Ethidium Bromide after heat denaturation of pBR322 DNA at concentration 25 uM; settings: Escherichia coli; at 25 µM
Procedure, shortened: as §3, with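 “ligand” for “ligand and topoisomerase I (0.5 unit)”, “°C without topoisomerase I (DNA and compound only).” for “°C.”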

[19] = molecular target: T1, DNA topoisomerase 1 (Homo sapiens); experiment: Topoisomerase I DNA relaxation activity was evaluated by Fluorescence assay using Ethidium Bromide after heat denaturation of pBR322 DNA at concentration 100 uM; settings: Escherichia coli; procedure, shortened: as §2
[20] = molecular target: T1, DNA topoisomerase 1 (Homo sapiens); experiment: Topoisomerase I […] was evaluated by Fluorescence assay using Ethidium Bromide before heat denaturation of pBR322 DNA at concentration 25 uM; settings: Escherichia coli; at 25 µM
Procedure, shortened: as §3, with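 “ligand” for “ligand and topoisomerase I (0.5 unit)”, “°C without topoisomerase I (DNA and compound only).” for “°C.”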

[21] = molecular target: T1, DNA topoisomerase 1 (Homo sapiens); experiment: Topoisomerase I […] was evaluated by Fluorescence assay using Ethidium Bromide before heat denaturation of pBR322 DNA at concentration 100 uM; settings: Escherichia coli; procedure, shortened: as §1
[22] = molecular target: T1, DNA topoisomerase 1 (Homo sapiens); settings: Escherichia coli; at 25 µM
[23] = molecular target: T1, DNA topoisomerase 1 (Homo sapiens); settings: Escherichia coli; at 25 µM; remark: listed apart in the source

SMILES	inhibition [1]	Change [2]	Change [3]	Change [4]	Change [5]	Change [6]	Change [7]	CC50 [8]	inhibition [9]	Change [10]	Change [11]	inhibition [13]	Change [14]	inhibition [15]	Change [16]	Change [17]	Change [18]	Change [19]	Change [20]	Change [21]	further results
CN(C)CCCNC(=O)c1cc(NC(=O)c2cc(NC(=O)Cn3cc(C4=C(c5c[nH]c6ccccc56)C(=O)NC4=O)c4ccccc43)cn2C)cn1C	< 10%	32%	10%	14%	7%	14%	9%	92.3 µg/mL (≈ 129 µM)	25%	4%	12%	75%	3%	50%	14%	18%	5%	15%	2%	21%	Change [12]: 3%
COC(=O)c1cc(NC(=O)c2cc(NC(=O)Cn3cc(C4=C(c5c[nH]c6ccccc56)C(=O)NC4=O)c4ccccc43)cn2C)cn1C	0%	33%	2%	10%	3%	3%	3%	58 µg/mL (≈ 90.1 µM)	0%	7%	15%	0%	15%	0%	24%	1%	4%	12%	5%	2%	Change [12]: 13%
CN(C)CCCNC(=O)c1cc(NC(=O)c2cc(NC(=O)c3cc(NC(=O)Cn4cc(C5=C(c6c[nH]c7ccccc67)C(=O)NC5=O)c5ccccc54)cn3C)cn2C)cn1C	25%	28%	15%	4%	11%	26%	13%	> 100 µg/mL	50%	7%	13%	100%	15%	75%	14%	20%	6%	15%	28%	24%	Change [12]: 3%
CN(C)CCCNC(=O)c1cc(NC(=O)Cn2cc(C3=C(c4c[nH]c5ccccc45)C(=O)NC3=O)c3ccccc32)cn1C	0%	18%	5%	2%		1%	3%	84 µg/mL (≈ 142 µM)	0%	0%	3%	25%	7%	< 10%	10%	6%	12%	0%	1%	6%	Change [22]: 3%; Change [23]: 6%
COC(=O)c1cc(NC(=O)c2cc(NC(=O)c3cc(NC(=O)Cn4cc(C5=C(c6c[nH]c7ccccc67)C(=O)NC5=O)c5ccccc54)cn3C)cn2C)cn1C	0%	52%	9%	20%	1%	25%	3%	77.3 µg/mL (≈ 101 µM)	0%	9%	17%	0%	17%	0%	36%	15%	14%	0%	11%	33%	Change [12]: 6%
CC[C@@]1(O)C(=O)OCc2c1cc1n(c2=O)Cc2cc3ccccc3nc2-1 [CAMPTOTHECIN]			12%					0.01 µg/mL (≈ 0.0287 µM)		7%						3%		3%			Change [22]: 6%; Change [23]: 7%
COC(=O)c1cc(NC(=O)Cn2cc(C3=C(c4c[nH]c5ccccc45)C(=O)NC3=O)c3ccccc32)cn1C	0%	2%	1%	17%		3%	9%	53.2 µg/mL (≈ 102 µM)	0%	18%	14%	0%	12%	0%	1%	3%	15%	12%	2%	6%	Change [22]: 1%; Change [23]: 18%
